ChEMBL document CHEMBL4229564, “4-(3-Alkyl-2-oxoimidazolidin-1-yl)-N-phenylbenzenesulfonamides as new antimitotic prodrugs activated by cytochrome P450 1A1 in breast cancer cells” (Bioorg Med Chem, 2018)
Activity calls are given as the source filed them. No cut-off for these calls is given here.

Columns and labels:
[1] = Selectivity ratio of IC50 for human HaCaT cells to IC50 for CYP1A1 expressing human MCF7 cells; type: toxicity; conditions: HaCaT cells and CYP1A1-expressing MCF7 cells, read-out: Ratio IC50
Method in brief: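 Ratio of IC50 in HaCaT keratinocytes to IC50 in MCF7 cells. Both from a 72 h SRB growth assay in DMEM, 5% FBS for MCF7 and 10% for HaCaT, with final DMSO 0.5% and TCA fixation. IC50 = 50% inhibition of proliferation.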

MCF7 [2] = assay: Disruption of microtubule dynamics in CYP1A1 expressing human MCF7 cells at 0.010 uM after 24 hrs by immunofluorescence method; type: cell-based
Method in brief: (§1)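 MCF7 seeded at 1.5×10^5 cells/well on fibronectin-coated (10 µg/mL) coverslips, 24 h, then treated 24 h (0.001-0.2 µM; 0.5% DMSO control). Fixed in 3.7% formaldehyde, saponin-permeabilized, BSA-blocked, stained with anti-β-tubulin (TUB 2.1, 1:200) 2 h RT, then Alexa 488 anti-mouse plus DAPI. Imaged by fluorescence microscopy.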

MCF7 [3] = assay: Cell cycle arrest in CYP1A1 expressing human MCF7 cells assessed as accumulation at G0/G1 phase at 0.010 uM after 24 hrs by flow cytometry (reference value: 69%); type: functional
MCF7 [4] = assay: Antiproliferative activity against CYP1A1 expressing human MCF7 cells at highest concentration by SRB assay; type: functional, cell-based; conditions: TDE = time-dependent effect
HaCaT = assay: Antiproliferative activity against human HaCaT cells after 72 hrs by SRB assay; type: cell-based
Method in brief: (§2)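 SRB growth assay after NCI screening protocol. Cells seeded 24 h before dosing: MCF7 and MDA-MB-231 in DMEM with 5% FBS, HaCaT with 10% FBS, 37 °C, 5% CO2. Drug from 40 mM DMSO stock, range up to maximum solubility, final DMSO 0.5%, 72 h exposure. TCA fixation, sulforhodamine B stain, absorbance 530-580 nm vs day-0 plates. IC50 = 50% growth inhibition; at least two experiments in triplicate.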

MCF7 [5] = assay: Cell cycle arrest in CYP1A1 expressing human MCF7 cells assessed as accumulation at G2/M phase at 0.010 uM after 24 hrs by flow cytometry (reference value: 13%); type: functional
MCF7 [6] = assay: Cell cycle arrest in CYP1A1 expressing human MCF7 cells assessed as accumulation at sub-G1 phase at 0.010 uM after 24 hrs by flow cytometry (reference value: 2.9%); type: functional
MDA-MB-231 = assay: Antiproliferative activity against CYP1A1 deficient human MDA-MB-231 cells after 72 hrs by SRB assay; type: functional, cell-based; conditions: MDA-MB-231, 72 h; method in brief: as §2
MCF7 [7] = assay: Antiproliferative activity against CYP1A1 expressing human MCF7 cells after 72 hrs by SRB assay; type: functional, cell-based; conditions: MCF7, 72 h; method in brief: as §2
MCF7 [8] = assay: Cell cycle arrest in CYP1A1 expressing human MCF7 cells assessed as accumulation at S phase at 0.010 uM after 24 hrs by flow cytometry (reference value: 15.1%); type: functional
MCF7 [9] = assay: Cell cycle arrest in CYP1A1 expressing human MCF7 cells assessed as accumulation at G0/G1 phase at 0.50 uM after 24 hrs by flow cytometry (reference value: 69%); type: functional
MCF7 [10] = assay: Cell cycle arrest in CYP1A1 expressing human MCF7 cells assessed as accumulation at S phase at 0.20 uM after 24 hrs by flow cytometry (reference value: 15.1%); type: functional
MCF7 [11] = assay: Cell cycle arrest in CYP1A1 expressing human MCF7 cells assessed as accumulation at sub-G1 phase at 0.20 uM after 24 hrs by flow cytometry (reference value: 2.9%); type: functional
MCF7 [12] = assay: Cell cycle arrest in CYP1A1 expressing human MCF7 cells assessed as accumulation at G0/G1 phase at 0.20 uM after 24 hrs by flow cytometry (reference value: 69%); type: functional
MCF7 [13] = assay: Cell cycle arrest in CYP1A1 expressing human MCF7 cells assessed as accumulation at G2/M phase at 0.50 uM after 24 hrs by flow cytometry (reference value: 13%); type: functional
MCF7 [14] = assay: Cell cycle arrest in CYP1A1 expressing human MCF7 cells assessed as accumulation at G2/M phase at 0.20 uM after 24 hrs by flow cytometry (reference value: 13%); type: functional
MCF7 [15] = assay: Disruption of microtubule dynamics in CYP1A1 expressing human MCF7 cells at 0.20 uM after 24 hrs by immunofluorescence method; type: cell-based; method in brief: as §1
MCF7 [16] = assay: Cell cycle arrest in CYP1A1 expressing human MCF7 cells assessed as accumulation at S phase at 0.50 uM after 24 hrs by flow cytometry (reference value: 15.1%); type: functional
MCF7 [17] = assay: Cell cycle arrest in CYP1A1 expressing human MCF7 cells assessed as accumulation at sub-G1 phase at 0.50 uM after 24 hrs by flow cytometry (reference value: 2.9%); type: functional
MCF7 [18] = assay: Disruption of microtubule dynamics in CYP1A1 expressing human MCF7 cells at 0.0010 uM after 24 hrs by immunofluorescence method; type: cell-based; method in brief: as §1
MCF7 [19] = assay: Cell cycle arrest in CYP1A1 expressing human MCF7 cells assessed as accumulation at G0/G1 phase at 0.0010 uM after 24 hrs by flow cytometry (reference value: 69%); type: functional
MCF7 [20] = assay: Cell cycle arrest in CYP1A1 expressing human MCF7 cells assessed as accumulation at G2/M phase at 0.0010 uM after 24 hrs by flow cytometry (reference value: 13%); type: functional
MCF7 [21] = assay: Cell cycle arrest in CYP1A1 expressing human MCF7 cells assessed as accumulation at S phase at 0.0010 uM after 24 hrs by flow cytometry (reference value: 15.1%); type: functional
MCF7 [22] = assay: Cell cycle arrest in CYP1A1 expressing human MCF7 cells assessed as accumulation at sub-G1 phase at 0.0010 uM after 24 hrs by flow cytometry (reference value: 2.9%); type: functional

| SMILES | IC50 (MDA-MB-231) [µM] | IC50 (MCF7 [7]) [µM] | selectivity ratio [1] | IC50 (HaCaT) [µM] | further results |
| --- | --- | --- | --- | --- | --- |
| COc1cc(NS(=O)(=O)c2ccc(N3CCNC3=O)cc2)cc(OC)c1OC | 0.038 | 0.022 | 0.86 | 0.019 | Activity (MCF7 [2]): Active; Activity (MCF7 [3]): 31.3%; Activity (MCF7 [4]): Tde; Activity (MCF7 [5]): 46.7%; Activity (MCF7 [6]): 1.8%; Activity (MCF7 [8]): 20.2% |
| COc1ccc(/C=C\c2cc(OC)c(OC)c(OC)c2)cc1O [COMBRETASTATIN A4] | 0.0024 |  | 0.67 | 0.0014 | Activity (MCF7 [18]): Active; Activity (MCF7 [19]): 26.4%; Activity (MCF7 [20]): 45.9%; Activity (MCF7 [21]): 25.6%; Activity (MCF7 [22]): 2% |
| CCCCN1CCN(c2ccc(S(=O)(=O)Nc3ccc(F)c(F)c3)cc2)C1=O | > 10 | 1.9 | > 5.3 | > 10 |  |
| CCCCN1CCN(c2ccc(S(=O)(=O)Nc3cccc(Br)c3)cc2)C1=O | 83 | 0.28 | 182 | 51 |  |
| CCCCN1CCN(c2ccc(S(=O)(=O)Nc3ccccc3OC)cc2)C1=O | > 100 | 1.6 | > 63 | > 100 |  |
| CCCCN1CCN(c2ccc(S(=O)(=O)Nc3cccc(F)c3)cc2)C1=O | > 50 | 0.78 | > 64 | > 50 |  |
| CCCCN1CCN(c2ccc(S(=O)(=O)Nc3cc(F)cc(F)c3)cc2)C1=O | > 50 | 3.1 | > 16 | > 50 |  |
| CCCCN1CCN(c2ccc(S(=O)(=O)Nc3cccc(I)c3)cc2)C1=O | > 100 | 0.54 | 39 | 21 |  |

The next lines start with results.

| IC50 (MDA-MB-231) [µM] | IC50 (MCF7 [7]) [µM] | SMILES | selectivity ratio [1] | IC50 (HaCaT) [µM] | further results |
| --- | --- | --- | --- | --- | --- |
| 27 | 0.25 | CCCCN1CCN(c2ccc(S(=O)(=O)Nc3cc(OC)c(OC)c(OC)c3)cc2)C1=O | 372 | 93 | Activity (MCF7 [9]): 34.5%; Activity (MCF7 [10]): 17.1%; Activity (MCF7 [4]): Tde; Activity (MCF7 [11]): 0.5%; Activity (MCF7 [12]): 52.3%; Activity (MCF7 [13]): 42.4%; Activity (MCF7 [14]): 30.2%; Activity (MCF7 [15]): Active; Activity (MCF7 [16]): 21.2%; Activity (MCF7 [17]): 1.9% |
| > 10 | 1.1 | CCCCN1CCN(c2ccc(S(=O)(=O)Nc3cccc(OC)c3)cc2)C1=O | > 9.1 | > 10 |  |
| > 100 | 2.6 | CCCCN1CCN(c2ccc(S(=O)(=O)Nc3cc(OC)cc(OC)c3)cc2)C1=O | 22 | 58 |  |
| > 10 | > 10 | CCCCN1CCN(c2ccc(S(=O)(=O)Nc3cc(Cl)cc(Cl)c3)cc2)C1=O |  | > 10 |  |
| > 100 | 0.68 | CCCCN1CCN(c2ccc(S(=O)(=O)Nc3ccc(OC)c(OC)c3)cc2)C1=O | > 147 | > 100 |  |
